From ChEMBL document CHEMBL1137812, “Leishmanicidal and antiplasmodial activity of constituents of Smirnowia iranica” (J Nat Prod, 2002) come the findings set out here.

The test system of one data set is Leishmania major. The data set can be described thus: Antileishmanial activity against Leishmania major LV39 promastigotes after 96 hrs by MTT assay. The class given is functional, organism-based. As to conditions: LV39, 96 h. The procedure, abridged:
(§1)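 Promastigotes recovered from liquid-nitrogen cryopreservation were exposed to compounds for 96 h. Parasite viability was read by MTT.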

Data set [1] in a line: Toxicity in human erythrocytes assessed as morphological changes at IC50 after 48 hrs by Giemsa staining. Type of data set: cell-based. The settings on record: erythrocyte.
Data set [2] relates to Leishmania infantum. The data set can be described thus: Antileishmanial activity against Leishmania infantum D.SCH promastigotes after 96 hrs by MTT assay. Type of data set: functional, organism-based. A digest of the protocol: as §1
Data set [3] is described as follows: Toxicity in human erythrocytes assessed as formation of echinocytes and ghost cells at 130 to 300 uM after 48 hrs by Giemsa staining. The settings on record: erythrocyte. The class given is cell-based.
Data set [4] concerns Leishmania donovani. As to the kind of experiment: Antileishmanial activity against Leishmania donovani LV9 promastigotes after 96 hrs by MTT assay. The class given is functional, organism-based. The settings on record: LV9, 96 h. A digest of the protocol: as §1
The next data set relates to Plasmodium falciparum. The data set can be described thus: Antiplasmodial activity against chloroquine-sensitive Plasmodium falciparum 3D7 after 48 hrs as reduced [3H]phenylalanine uptake.
Data set [5] has as its system Leishmania donovani. The data set can be described thus: Antileishmanial activity against Leishmania donovani LV9 amastigotes infected in mouse RAW 264.7 cells after 72 hrs by MTT assay. The class given is functional, organism-based. The procedure, abridged: (§2)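 RAW 264.7 macrophages infected in vitro with stationary-phase promastigotes, seeded at 1 × 10^5 cells per well in RPMI with 10% fetal calf serum and held 24 h at 37 °C for amastigote transformation. Compounds added, duplicate wells, 72 h at 37 °C. Cells lysed with 0.008% SDS, then post-lysis medium added and plates held 3-4 days at 25 °C. Recovered promastigotes quantified by MTT.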

Data set [6] deals with Leishmania infantum. The data set can be described thus: Antileishmanial activity against Leishmania infantum D.SCH amastigotes infected in mouse RAW 264.7 cells after 72 hrs by MTT assay. Type of data set: functional, organism-based. The procedure, abridged: as §2
The next data set concerns RAW264.7. As to the kind of experiment: Cytotoxicity against mouse macrophage RAW264.7 cells after 48 hrs by MTT assay. Type of data set: cell-based. As to conditions: RAW264.7, 48 h. The procedure, abridged: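 Noninfected RAW 264.7 cells were run in parallel with the intracellular amastigote assay and exposed to compounds for 48 h. Viable cells were quantified by MTT.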

The nature of data set [7]: Toxicity in human erythrocytes assessed as morphological changes up to 67 uM after 48 hrs by Giemsa staining. As to conditions: erythrocyte. The class given is cell-based.

Molecules are shown by their SMILES.

Turning to `COc1ccc([C@@H]2COc3c(ccc4c3C=CC(C)(C)O4)C2)c(OC)c1O` [GLYASPERIN H], the IC50 in the data set on Leishmania major stood at 23.7 µM; in the data set with Leishmania infantum [2] it was 14.2 µM; in the data set on Leishmania donovani [4], 25.3 µM; in the data set with Plasmodium falciparum, 33.3 µM; in the data set with Leishmania donovani [5] it was 77 µM; in the data set with Leishmania infantum [6], 89 µM. The compound further showed an IC50 in the data set on RAW264.7 of 172 µM. Besides, the Activity result in [1] is “Non-toxic”; in data set [3], “Toxic”.
On to `C[C@@H]1[C@H](O)[C@@H](C)/C=C/C=C/C=C/C=C/C=C/C=C/C=C/[C@H](O[C@@H]2O[C@H](C)[C@@H](O)[C@H](N)[C@@H]2O)C[C@@H]2O[C@](O)(C[C@@H](O)C[C@@H](O)[C@H](O)CC[C@@H](O)C[C@@H](O)CC(=O)O[C@H]1C)C[C@H](O)[C@H]2C(=O)O` [AMPHOTERICIN B], for which the IC50 in the data set on Leishmania major was determined as 0.03 µM; in the data set with Leishmania infantum [2], 0.02 µM; with Leishmania donovani [5], 0.04 µM; in the data set with Leishmania infantum [6], 0.04 µM.
As for `COc1ccc([C@@H]2COc3c(ccc(O)c3CC=C(C)C)C2)c(OC)c1O`, the Activity entry in [7] is listed as “Non-toxic”. For the same compound, the half-inhibitory concentration (IC50) came to 7.9 µM in the data set with Leishmania major; 9.2 µM in the data set on Leishmania infantum [2]; 6.9 µM with Leishmania donovani [4]; 10.3 µM in the data set with Plasmodium falciparum; 99 µM in the data set on Leishmania donovani [5]; 109 µM with Leishmania infantum [6]. Moreover, the IC50 in the data set with RAW264.7 was 218 µM.
Consider `C/C=C/c1cc(OC)c(OC)c(O)c1OC`, for which the concentration for half-maximal inhibition (IC50) was 387 µM in the data set with Leishmania major; 198 µM in the data set on Leishmania infantum [2]; 232 µM with Leishmania donovani [4]; above 200 µM in the data set with Plasmodium falciparum; 589 µM with Leishmania donovani [5]; above 800 µM in the data set on Leishmania infantum [6]. The compound further came in with a half-inhibitory concentration (IC50) with RAW264.7 of 125 µM.
Consider `C/C=C/c1cc(O)c(OC)c(OC)c1`, for which the IC50 in the data set with Leishmania major was 372 µM; with Leishmania infantum [2] it was 267 µM; in the data set with Leishmania donovani [4], 395 µM; in the data set with Plasmodium falciparum, above 200 µM; in the data set on Leishmania donovani [5], above 800 µM; in the data set with Leishmania infantum [6], above 800 µM. In the data set with RAW264.7, this compound had an IC50 of 281 µM.
For the compound `COc1ccc([C@@H]2COc3c(ccc4occc34)C2)c(OC)c1O` [SMIRANICIN], the IC50 in the data set with Leishmania major was 17.4 µM; in the data set on Leishmania infantum [2], 11.3 µM; in the data set on Leishmania donovani [4], 22.9 µM; with Plasmodium falciparum, 57.6 µM; with Leishmania donovani [5], 112 µM; with Leishmania infantum [6] it was 81 µM. This compound also yielded an IC50 with RAW264.7 of 193 µM. For the same compound, the Activity entry in data set [1] was “Non-toxic”; in [3], “Toxic”.
As for `C/C=C/C1=C(OC)C(=O)C(OC)=C(OC)C1=O`, the IC50 in the data set with Leishmania major was 72 µM; in the data set with Leishmania infantum [2], 74 µM; with Leishmania donovani [4], 97 µM; in the data set with Plasmodium falciparum it was above 200 µM; in the data set with Leishmania donovani [5] it was above 800 µM; in the data set on Leishmania infantum [6] it was above 800 µM. This compound also yielded a 50% inhibitory concentration (IC50) in the data set on RAW264.7 of 256 µM.
